Assay results from the M2OR odorant receptor database.

Legend:
Details in all cases: stereoisomer not certain
OR6A2 (Homo sapiens) = OR6A2 (Homo sapiens) (UniProt O95222)
Summary of the method: (§1)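 Whether a receptor–molecule pair is responsive (active) rests on the original authors' judgment that its measured signal was statistically different from baseline. Pairs without that judgment are non-responsive (inactive). Sources used varied assay methods, commonly transient luciferase assays in mammalian cell lines.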

OR6B1 (Homo sapiens) = OR6B1 (Homo sapiens) (UniProt O95007)
OR6B1 (Homo sapiens), sequence (O95007 whole entry): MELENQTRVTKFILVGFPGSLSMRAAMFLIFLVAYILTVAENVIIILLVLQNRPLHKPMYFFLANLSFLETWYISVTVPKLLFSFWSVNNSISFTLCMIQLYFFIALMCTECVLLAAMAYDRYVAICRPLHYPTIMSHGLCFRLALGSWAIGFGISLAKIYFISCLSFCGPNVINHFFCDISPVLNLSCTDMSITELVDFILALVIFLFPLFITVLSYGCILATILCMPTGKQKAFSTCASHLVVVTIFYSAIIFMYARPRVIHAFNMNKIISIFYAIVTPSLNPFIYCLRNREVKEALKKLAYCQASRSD
Summary of the method: as §1

OR6B2 (Homo sapiens) = OR6B2 (Homo sapiens) (UniProt Q6IFH4)
OR6B2 (Homo sapiens), sequence (Q6IFH4 whole entry): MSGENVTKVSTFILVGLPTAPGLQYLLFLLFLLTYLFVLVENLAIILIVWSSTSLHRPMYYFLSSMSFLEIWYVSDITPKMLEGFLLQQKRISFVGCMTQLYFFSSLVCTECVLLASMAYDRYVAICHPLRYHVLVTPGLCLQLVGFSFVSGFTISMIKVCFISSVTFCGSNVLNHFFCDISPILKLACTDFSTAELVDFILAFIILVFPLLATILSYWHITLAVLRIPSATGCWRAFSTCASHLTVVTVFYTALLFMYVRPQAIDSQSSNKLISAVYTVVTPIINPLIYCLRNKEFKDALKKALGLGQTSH
Summary of the method: as §1

OR6B3 (Homo sapiens) = OR6B3 (Homo sapiens) (UniProt Q8NGW1)
OR6B3 (Homo sapiens), sequence (Q8NGW1 whole entry): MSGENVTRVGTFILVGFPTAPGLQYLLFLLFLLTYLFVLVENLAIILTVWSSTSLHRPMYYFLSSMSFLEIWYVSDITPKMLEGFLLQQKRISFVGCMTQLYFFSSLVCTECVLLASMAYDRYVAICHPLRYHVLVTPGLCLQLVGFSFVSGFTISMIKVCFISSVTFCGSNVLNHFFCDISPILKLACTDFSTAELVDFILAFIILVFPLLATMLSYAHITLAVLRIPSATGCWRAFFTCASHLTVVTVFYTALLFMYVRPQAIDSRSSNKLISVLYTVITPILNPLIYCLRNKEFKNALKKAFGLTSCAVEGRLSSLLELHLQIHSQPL
Summary of the method: as §1

OR6C1 (Homo sapiens) = OR6C1 (Homo sapiens) (UniProt Q96RD1)
OR6C1 (Homo sapiens), sequence (Q96RD1 whole entry): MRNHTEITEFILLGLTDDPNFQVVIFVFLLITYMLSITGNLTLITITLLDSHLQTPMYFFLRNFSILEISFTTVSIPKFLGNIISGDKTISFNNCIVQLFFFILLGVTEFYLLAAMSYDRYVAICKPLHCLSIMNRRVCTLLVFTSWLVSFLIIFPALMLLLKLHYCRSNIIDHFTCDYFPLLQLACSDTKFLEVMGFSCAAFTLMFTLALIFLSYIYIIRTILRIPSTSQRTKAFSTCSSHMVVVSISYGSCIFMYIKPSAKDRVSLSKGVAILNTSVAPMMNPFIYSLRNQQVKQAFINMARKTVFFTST
Summary of the method: as §1

OR6C2 (Homo sapiens) = OR6C2 (Homo sapiens) (UniProt Q9NZP2)
OR6C2 (Homo sapiens), sequence (Q9NZP2 whole entry): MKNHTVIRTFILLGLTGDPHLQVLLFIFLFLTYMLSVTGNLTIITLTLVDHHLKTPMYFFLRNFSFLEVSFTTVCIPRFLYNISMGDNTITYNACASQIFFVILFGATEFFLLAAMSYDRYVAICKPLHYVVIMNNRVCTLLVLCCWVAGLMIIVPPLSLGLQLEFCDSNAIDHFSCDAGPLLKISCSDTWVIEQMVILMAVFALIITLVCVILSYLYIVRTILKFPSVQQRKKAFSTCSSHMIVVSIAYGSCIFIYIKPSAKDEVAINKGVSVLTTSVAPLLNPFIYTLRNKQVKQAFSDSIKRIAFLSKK
Summary of the method: as §1

OR6C3 (Homo sapiens) = OR6C3 (Homo sapiens) (UniProt Q9NZP0)
OR6C3 (Homo sapiens), sequence (Q9NZP0 whole entry): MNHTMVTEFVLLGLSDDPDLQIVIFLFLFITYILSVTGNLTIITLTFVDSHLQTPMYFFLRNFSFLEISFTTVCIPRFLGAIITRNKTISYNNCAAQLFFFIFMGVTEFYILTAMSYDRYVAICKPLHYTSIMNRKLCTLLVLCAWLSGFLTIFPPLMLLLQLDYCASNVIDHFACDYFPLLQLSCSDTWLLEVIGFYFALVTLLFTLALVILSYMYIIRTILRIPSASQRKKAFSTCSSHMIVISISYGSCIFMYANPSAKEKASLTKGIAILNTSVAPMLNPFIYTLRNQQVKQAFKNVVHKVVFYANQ
Summary of the method: as §1

OR6C4 (Homo sapiens) = OR6C4 (Homo sapiens) (UniProt Q8NGE1)
OR6C4 (Homo sapiens), sequence (Q8NGE1 whole entry): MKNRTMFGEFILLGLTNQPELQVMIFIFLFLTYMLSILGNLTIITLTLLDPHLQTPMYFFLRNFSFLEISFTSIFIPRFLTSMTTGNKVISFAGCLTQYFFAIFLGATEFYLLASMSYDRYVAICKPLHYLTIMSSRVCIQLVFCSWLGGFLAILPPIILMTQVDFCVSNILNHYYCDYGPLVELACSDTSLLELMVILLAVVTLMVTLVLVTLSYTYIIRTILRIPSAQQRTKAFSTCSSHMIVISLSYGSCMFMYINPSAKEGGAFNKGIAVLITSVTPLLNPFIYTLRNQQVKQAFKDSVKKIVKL
Summary of the method: as §1

OR6C6 (Homo sapiens) = OR6C6 (Homo sapiens) (UniProt A6NF89)
OR6C6 (Homo sapiens), sequence (A6NF89 whole entry): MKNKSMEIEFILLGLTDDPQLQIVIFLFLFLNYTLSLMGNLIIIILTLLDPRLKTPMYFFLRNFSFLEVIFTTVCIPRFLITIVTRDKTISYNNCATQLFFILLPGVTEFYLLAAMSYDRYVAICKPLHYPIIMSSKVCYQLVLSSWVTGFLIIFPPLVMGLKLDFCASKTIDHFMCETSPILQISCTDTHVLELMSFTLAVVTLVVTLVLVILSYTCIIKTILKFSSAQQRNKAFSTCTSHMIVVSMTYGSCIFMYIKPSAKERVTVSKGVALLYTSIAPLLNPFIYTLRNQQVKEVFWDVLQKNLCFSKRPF
Summary of the method: as §1

OR6C65 (Homo sapiens) = OR6C65 (Homo sapiens) (UniProt A6NJZ3)
OR6C65 (Homo sapiens), sequence (A6NJZ3 whole entry): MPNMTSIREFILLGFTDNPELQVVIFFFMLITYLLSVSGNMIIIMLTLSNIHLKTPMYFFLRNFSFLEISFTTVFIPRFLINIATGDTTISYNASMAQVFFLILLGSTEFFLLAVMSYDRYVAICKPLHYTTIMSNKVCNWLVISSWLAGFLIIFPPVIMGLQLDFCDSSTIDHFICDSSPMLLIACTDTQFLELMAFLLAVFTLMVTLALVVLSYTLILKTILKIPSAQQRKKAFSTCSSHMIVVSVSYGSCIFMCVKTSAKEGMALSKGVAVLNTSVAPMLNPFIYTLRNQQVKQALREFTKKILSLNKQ
Summary of the method: as §1

OR6C68 (Homo sapiens) = OR6C68 (Homo sapiens) (UniProt A6NDL8)
OR6C68 (Homo sapiens), sequence (A6NDL8 whole entry): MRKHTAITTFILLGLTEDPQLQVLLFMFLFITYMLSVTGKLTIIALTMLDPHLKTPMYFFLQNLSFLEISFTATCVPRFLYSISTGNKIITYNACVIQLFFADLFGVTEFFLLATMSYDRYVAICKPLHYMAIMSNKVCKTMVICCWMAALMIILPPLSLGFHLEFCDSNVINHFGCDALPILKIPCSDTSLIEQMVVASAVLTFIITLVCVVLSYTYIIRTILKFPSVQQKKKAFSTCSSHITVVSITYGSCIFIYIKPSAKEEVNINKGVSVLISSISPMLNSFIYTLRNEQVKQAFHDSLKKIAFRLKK
Summary of the method: as §1

OR6C70 (Homo sapiens) = OR6C70 (Homo sapiens) (UniProt A6NIJ9)
OR6C70 (Homo sapiens), sequence (A6NIJ9 whole entry): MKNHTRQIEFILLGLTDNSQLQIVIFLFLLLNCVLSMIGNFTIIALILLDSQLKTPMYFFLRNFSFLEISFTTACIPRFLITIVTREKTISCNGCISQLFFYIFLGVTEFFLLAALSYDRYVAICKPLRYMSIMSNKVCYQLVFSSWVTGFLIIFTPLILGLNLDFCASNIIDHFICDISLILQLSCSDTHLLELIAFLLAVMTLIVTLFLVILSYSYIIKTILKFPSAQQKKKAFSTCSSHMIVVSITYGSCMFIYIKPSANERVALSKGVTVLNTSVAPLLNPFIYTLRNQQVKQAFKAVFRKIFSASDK
Summary of the method: as §1

OR6C74 (Homo sapiens) = OR6C74 (Homo sapiens) (UniProt A6NCV1)
OR6C74 (Homo sapiens), sequence (A6NCV1 whole entry): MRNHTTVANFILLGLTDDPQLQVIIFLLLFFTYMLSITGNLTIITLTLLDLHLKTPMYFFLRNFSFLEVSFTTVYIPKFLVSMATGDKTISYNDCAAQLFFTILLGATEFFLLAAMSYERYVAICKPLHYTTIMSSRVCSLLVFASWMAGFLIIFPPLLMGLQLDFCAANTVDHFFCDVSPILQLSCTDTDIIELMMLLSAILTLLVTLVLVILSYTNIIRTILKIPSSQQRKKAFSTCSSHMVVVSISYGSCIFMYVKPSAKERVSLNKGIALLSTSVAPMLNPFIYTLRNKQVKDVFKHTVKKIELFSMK
Summary of the method: as §1

OR6C75 (Homo sapiens) = OR6C75 (Homo sapiens) (UniProt A6NL08)
OR6C75 (Homo sapiens), sequence (A6NL08 whole entry): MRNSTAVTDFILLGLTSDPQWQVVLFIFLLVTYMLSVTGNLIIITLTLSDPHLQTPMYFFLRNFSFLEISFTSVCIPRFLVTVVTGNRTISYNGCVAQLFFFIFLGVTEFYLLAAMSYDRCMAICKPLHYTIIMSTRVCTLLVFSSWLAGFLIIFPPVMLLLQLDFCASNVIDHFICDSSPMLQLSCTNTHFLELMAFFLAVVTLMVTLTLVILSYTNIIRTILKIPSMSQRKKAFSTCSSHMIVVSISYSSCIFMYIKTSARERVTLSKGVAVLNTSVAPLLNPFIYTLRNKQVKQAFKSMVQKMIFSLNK
Summary of the method: as §1

OR6A2 I50V = system: OR6A2 I50V
OR6A2 I50V, sequence (as listed by the source, stated change not applied): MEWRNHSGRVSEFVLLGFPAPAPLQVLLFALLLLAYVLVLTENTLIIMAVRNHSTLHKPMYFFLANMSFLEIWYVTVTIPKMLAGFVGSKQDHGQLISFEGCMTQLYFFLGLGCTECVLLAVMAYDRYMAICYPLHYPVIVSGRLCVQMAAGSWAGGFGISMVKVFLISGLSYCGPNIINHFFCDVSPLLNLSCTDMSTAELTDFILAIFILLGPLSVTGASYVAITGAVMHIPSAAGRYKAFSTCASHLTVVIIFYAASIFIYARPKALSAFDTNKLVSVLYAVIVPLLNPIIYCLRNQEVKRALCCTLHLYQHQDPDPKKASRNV
Summary of the method: as §1

OR6B2 R122C C179R = system: OR6B2 R122C C179R
Summary of the method: as §1

OR6B3 T48I R131C = system: OR6B3 T48I R131C
Summary of the method: as §1

OR6C1 C130Y H165D V246I = system: OR6C1 C130Y H165D V246I
Summary of the method: as §1

OR6C4 = system: OR6C4
OR6C4, sequence (as listed by the source): as the sequence (Q8NGE1 whole entry) above, with I37V counted along it
Summary of the method: as §1

OR6C6 M6I = system: OR6C6 M6I
OR6C6 M6I, sequence (as listed by the source): as the sequence (A6NF89 whole entry) above, with M6I counted along it
Summary of the method: as §1

Measured: odorant receptor agonist call;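 note: active if original authors judged signal statistically different from baseline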

OR6A2 (Homo sapiens), sequence (O95222 whole entry): as the sequence (as listed by the source, stated change not applied) above, with V50I counted along it

Cc1c([N+](=O)[O-])c(C)c([N+](=O)[O-])c(C(C)(C)C)c1[N+](=O)[O-]
not listed: OR6A2 I50V | OR6B2 R122C C179R | OR6B3 T48I R131C | OR6C1 C130Y H165D V246I | OR6C4 | OR6C6 M6I
inactive: all other assays above

C=CCOC(=O)Cc1ccccc1
inactive: all assays above
